PubChem BioAssay

Molecular target: Voltage-gated potassium channel subunit beta-2 (Rattus norvegicus) (UniProt P62483)
Test: enhancers of rat Kvbeta2 NADPH turnover – biochemical, NADPH fluorescence, primary screen (AID 623;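 active means NADPH fluorescence slope more negative than the mean of all samples by about 3 SD, 99.7% confidence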;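 further: fluorescence intensity change per second fitted from 20 to 320 s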)
Details: Recombinant KvBeta, NADPH fluorescence decrease slope, 10 min; at 10 µM; active compounds read low

Sequence of Voltage-gated potassium channel subunit beta-2 (Rattus norvegicus) (P62483 whole entry, looked up): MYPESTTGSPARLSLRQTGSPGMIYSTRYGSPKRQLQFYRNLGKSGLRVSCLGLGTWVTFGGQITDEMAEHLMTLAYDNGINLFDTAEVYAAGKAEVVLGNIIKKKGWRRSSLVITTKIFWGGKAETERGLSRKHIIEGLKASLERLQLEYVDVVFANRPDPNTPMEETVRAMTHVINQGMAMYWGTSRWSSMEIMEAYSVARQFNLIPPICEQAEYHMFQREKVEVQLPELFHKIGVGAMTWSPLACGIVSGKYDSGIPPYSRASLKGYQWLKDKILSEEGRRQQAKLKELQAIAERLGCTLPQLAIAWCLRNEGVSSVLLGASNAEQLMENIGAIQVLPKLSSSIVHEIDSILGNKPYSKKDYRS

NADPH fluorescence slope, inactive:
O=C(CCn1c(=O)sc2ccccc21)NC1=NCCS1 8e-05, Cc1ccc(C(C)C)c(OCCCN2CC(C)OC(C)C2)c1 (stereo unspecified) -5.1e-06, COc1cccc(-c2cc(C(=O)Nc3cc(OC)c(OC)c(OC)c3)no2)c1 -4.5e-05, O=C1NC(c2ccccc2)(C(F)(F)F)SC2=NCCCN12 (stereo unspecified) 4.2e-05, O=C(CP(=O)(CO)CO)c1ccc(Cl)cc1 4.7e-05, CC(C)[N+]1(C)[C@@H]2CC[C@H]1CC(OC(=O)C(CO)c1ccccc1)C2 (stereo partly specified) -5.7e-05, CCC(=O)N1CCc2cc(Br)cc(S(=O)(=O)CCC(=O)NCC3CCCO3)c21 (stereo unspecified) -3.4e-05, COc1cc(OC)cc(-c2nc3nc(C)c(CCC(=O)O)c(C)n3n2)c1 -3.8e-05, CCOC(=O)C(CC)(CCC(=O)O)c1csc(N)n1 (stereo unspecified) -3.9e-05, O=C1CC(=O)N(Cc2cccs2)C(=O)N1 5.3e-05, COc1cccc(-c2cc3nc4c(c(N5CCC6(CC5)OCCO6)n3n2)CCCC4)c1 2.4e-05, Nc1nc(C(=O)N2CCOCC2)nn1S(=O)(=O)c1ccc(Cl)cc1 -2.7e-05, O=C(Nc1ccc2c(c1)OCO2)C1CCCN1C(=O)Nc1ccccc1F (stereo unspecified) 3.8e-05, CCOc1cccc(OCCOCCN2CCCC2)c1 -1.9e-05, COc1cccc(C(=O)Nc2cnc(NC(=O)c3ccco3)cc2C)c1 -5.3e-05, CC(C)(C)c1cc(C(=O)O)nn1-c1ccccc1 -3.8e-05, COc1ccccc1OCCn1c(=O)sc2ccccc21 1.7e-05, COC(=O)c1c(C(=O)OC)n(CCCN)c2ccc(C)cc12 -7.5e-06, COc1ccc(OCc2nc(N)nc(Nc3cccc(C)c3C)n2)cc1 -1e-06, N=c1c(C(=O)NCc2ccc(F)cc2)cc2c(=O)n3ccccc3nc2n1CCCN1CCOCC1 -1e-05, Cc1cc(NC(=O)COc2ncnc3sc(C)c(C)c23)no1 -2.9e-05, CCOC(=O)c1ccc(COC(=O)CCc2nc3ccccc3[nH]c2=O)o1 1.7e-05, COc1ccc(N2CCN(c3oc(COc4ccccc4)nc3C#N)CC2)cc1 -9.8e-06

Molecular target: Alpha-2C adrenergic receptor (Homo sapiens) (UniProt P18825)
Test: compounds altering alpha2C-coupled GIRK flux – cell-based, HEK293 alpha2C/GIRK1/2, thallium flux, primary screen (AID 624;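 active means fluorescence slope after compound addition differing from the mean of all screened samples at 99.7% confidence, in either direction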;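 further: slope of fluorescence ratio to pre-addition baseline per second over 15 to 24 s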)
Details: thallium flux BTC fluorescence, at 10 µM, actives lie on both sides

Sequence of Alpha-2C adrenergic receptor (Homo sapiens) (P18825 whole entry, looked up): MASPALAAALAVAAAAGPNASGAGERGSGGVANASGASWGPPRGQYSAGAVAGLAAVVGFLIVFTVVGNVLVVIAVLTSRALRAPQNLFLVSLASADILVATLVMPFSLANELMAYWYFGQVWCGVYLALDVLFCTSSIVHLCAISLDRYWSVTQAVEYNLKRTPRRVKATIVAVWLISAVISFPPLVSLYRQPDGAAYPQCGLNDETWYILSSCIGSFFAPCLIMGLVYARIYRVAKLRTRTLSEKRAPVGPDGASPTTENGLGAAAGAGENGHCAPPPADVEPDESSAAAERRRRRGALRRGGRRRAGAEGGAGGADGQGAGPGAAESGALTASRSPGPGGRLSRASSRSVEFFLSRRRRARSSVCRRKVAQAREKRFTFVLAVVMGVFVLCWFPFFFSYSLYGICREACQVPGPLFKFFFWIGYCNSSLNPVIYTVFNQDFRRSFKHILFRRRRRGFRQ

slope, inactive:
CCOCCCNC(=O)CCNS(=O)(=O)c1ccc(C)cc1 0.00305, CC(C)C12CN3CC(C(C)C)(CN(C1)C3c1ccc3c(c1)OCO3)C2=O (stereo unspecified) 0.00697, CCCCc1oc2ccccc2c1C(=O)c1cc(I)c(OCCN(CC)CC)c(I)c1 0.00817, Cc1cnc(C(=O)NCCc2ccc(S(=O)(=O)NC(=O)NC3CCCCC3)cc2)cn1 0.0053, COc1cccc(-c2cc(C(=O)Nc3cc(OC)c(OC)c(OC)c3)no2)c1 0.00712, CC(C)[N+]1(C)[C@@H]2CC[C@H]1CC(OC(=O)C(CO)c1ccccc1)C2 (stereo partly specified) 0.00449, COc1ccc(OCc2nc(N)nc(Nc3cccc(C)c3C)n2)cc1 0.00333, N=c1c(C(=O)NCc2ccc(F)cc2)cc2c(=O)n3ccccc3nc2n1CCCN1CCOCC1 0.00357

Molecular target: Muscarinic acetylcholine receptor M4 (Homo sapiens) (UniProt P08173)
Test: M4-linked GIRK flux change, two-sided – cell-based, HEK293 M4/GIRK, thallium flux, BTC-AM, M4 allosteric agonist project, primary screen (AID 625);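 further: thallium influx through GIRK channels coupled to M4 in HEK293 cells with BTC-AM dye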
Details: at 10 µM, actives lie on both sides
Procedure, shortened: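 Material: M4/GIRK1/GIRK2 stable HEK293 cell line. Medium: pH 7.3 thallium assay buffer. Dosing: single compound concentration, 10 µM final. Schedule: 1 h dye loading, 2 min kinetic read. Measured by: kinetic fluorescence with BTC-AM dye. Read-out: post-addition slope, 15–24 s, of baseline-normalized fluorescence. Benchmarks: carbachol and DMSO controls.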

Sequence of Muscarinic acetylcholine receptor M4 (Homo sapiens) (P08173 whole entry, looked up): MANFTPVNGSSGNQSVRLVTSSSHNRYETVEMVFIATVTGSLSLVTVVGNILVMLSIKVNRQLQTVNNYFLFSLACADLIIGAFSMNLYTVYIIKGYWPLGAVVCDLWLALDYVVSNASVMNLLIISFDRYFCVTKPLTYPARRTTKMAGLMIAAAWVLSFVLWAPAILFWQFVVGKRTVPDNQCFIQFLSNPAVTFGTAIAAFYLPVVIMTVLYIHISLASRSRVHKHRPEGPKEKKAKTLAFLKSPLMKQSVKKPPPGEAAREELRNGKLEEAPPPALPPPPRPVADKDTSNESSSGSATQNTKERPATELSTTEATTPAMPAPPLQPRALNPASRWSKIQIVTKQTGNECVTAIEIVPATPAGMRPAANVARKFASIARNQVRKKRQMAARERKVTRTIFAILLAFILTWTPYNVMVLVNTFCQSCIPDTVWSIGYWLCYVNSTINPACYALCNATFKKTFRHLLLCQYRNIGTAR

Fluorescence slope, inactive:
O=C(Cc1ccc(S(=O)(=O)N2CCCC2)s1)Nc1nc2c(s1)CCCC2 0.00565, Cn1nnnc1SCC(=O)NCc1ccco1 0.00818, COc1cc(Cn2c(C(=O)O)cc3sccc32)cc(OC)c1OC 0.00343, COc1ccc2c(c1)CCc1c(C(=O)N3CCCc4ccccc43)noc1-2 0.00416, COc1ccc(OC)c(NC(=O)C2CCN(c3cc(-c4ccccc4)nc4ncnn34)CC2)c1 0.00653, C/C(CC(O)(/C=N/O)c1ccccc1)=N\O (stereo unspecified) 0.00371, Cn1cc(C(=O)NC2CCCCCCC2)c(=O)c2cc(S(=O)(=O)N3CCCC3)ccc21 0.00744, Cc1ccc(C2C(C#N)=C(N)Oc3cc4c(cc32)OCO4)cc1 (stereo unspecified) 0.00467, CN(C)S(=O)(=O)c1ccc(C(=O)N2CCC(c3nc4ccccc4o3)CC2)cc1 0.00556, O=C(CN1CCC(n2nnc3cc(F)ccc32)CC1)Nc1ccc2c(c1)CCC2 0.00687, CCOC(=O)CSc1nnc(CNC(=O)c2cccs2)n1-c1cc(OC)ccc1OC 0.00509, O=C(CCn1c(=O)sc2ccccc21)NC1=NCCS1 0.00544, Cc1ccc(C(C)C)c(OCCCN2CC(C)OC(C)C2)c1 (stereo unspecified) 0.00607, O=C1NC(c2ccccc2)(C(F)(F)F)SC2=NCCCN12 (stereo unspecified) 0.00455, O=C(CP(=O)(CO)CO)c1ccc(Cl)cc1 0.00425, CCC(=O)N1CCc2cc(Br)cc(S(=O)(=O)CCC(=O)NCC3CCCO3)c21 (stereo unspecified) 0.00706, COc1cc(OC)cc(-c2nc3nc(C)c(CCC(=O)O)c(C)n3n2)c1 0.00535, CCOC(=O)C(CC)(CCC(=O)O)c1csc(N)n1 (stereo unspecified) 0.00527, O=C1CC(=O)N(Cc2cccs2)C(=O)N1 0.00466, COc1cccc(-c2cc3nc4c(c(N5CCC6(CC5)OCCO6)n3n2)CCCC4)c1 0.00624, Nc1nc(C(=O)N2CCOCC2)nn1S(=O)(=O)c1ccc(Cl)cc1 0.00923, O=C(Nc1ccc2c(c1)OCO2)C1CCCN1C(=O)Nc1ccccc1F (stereo unspecified) 0.0058, CCOc1cccc(OCCOCCN2CCCC2)c1 0.00581, COc1cccc(C(=O)Nc2cnc(NC(=O)c3ccco3)cc2C)c1 0.00623, CC(C)(C)c1cc(C(=O)O)nn1-c1ccccc1 0.00539, COc1ccccc1OCCn1c(=O)sc2ccccc21 0.0055, COC(=O)c1c(C(=O)OC)n(CCCN)c2ccc(C)cc12 0.00606, Cc1cc(NC(=O)COc2ncnc3sc(C)c(C)c23)no1 0.00692, CCOC(=O)c1ccc(COC(=O)CCc2nc3ccccc3[nH]c2=O)o1 0.00556, COc1ccc(N2CCN(c3oc(COc4ccccc4)nc3C#N)CC2)cc1 0.00622
